Experimental findings from ChEMBL document CHEMBL2331496 (Eur J Med Chem, 2013) are described below.

Structures are written as SMILES. Activity calls are given as the source filed them. The rule behind the calls is not given here.

In general, CC50 refers to the concentration that lowers cell viability or growth by half. Low values mean harm at low concentration, high ones better tolerance by the cells. By IC50 is commonly meant the concentration that inhibits the measured activity by half. One may read the EC50 as the concentration that produces a half-maximal response.

The subject of series [1] is Human immunodeficiency virus 1. Briefly: Antiviral activity against HIV1 NL4.3 infected in 293T cells assessed as acentric core at 5 ug/ml after 2 days by electron microscopic analysis. The format is functional, organism-based.
Series [2] relates to Human immunodeficiency virus 1. Put plainly: Antiviral activity against HIV1 NL4.3 infected in 293T cells assessed as spherical core at 5 ug/ml after 2 days by electron microscopic analysis. The series is classed as functional, organism-based.
For series [3], the system named is Human immunodeficiency virus 1. Briefly: Antiviral activity against HIV1 NL4.3 infected in 293T cells assessed as aberrant core at 5 ug/ml after 2 days by electron microscopic analysis. The format is functional, organism-based.
In series [4] the test system is 293T. Put plainly: Inhibition of HIV1 NL4.3 CA-SP1 cleavage infected in 293T cells after 2 days by Western blot analysis. The series is classed as cell-based. The conditions noted are these: Human immunodeficiency virus 1.
The nature of series [5]: Selectivity index, ratio of CC50 for human MAGIC-5B cells to IC50 for HIV1 NL4.3. The format is functional.
A short description of series [6]: Cytotoxicity against human MAGIC-5B cells after 48 hrs by MTT assay. The series is classed as cell-based. On the technique in general: Formazan colour is commonly taken as a measure of viable cells.
Series [7] deals with Human immunodeficiency virus 1. Put plainly: Antiviral activity against HIV1 NL4.3 infected in MAGIC-5B cells after 48 hrs by beta-galactosidase reporter gene assay. The series is classed as functional, organism-based. The note with it: Human immunodeficiency virus 1, NL4.3, 48 h. In outline: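 MAGIC-5B indicator cells (beta-galactosidase under the HIV-1 LTR), 8×10^4 per well, were exposed to these supernatants. After 48 h, ONPG hydrolysis was read in lysates and normalised to total protein.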
Background: In a reporter assay the amount or activity of a reporter protein is the signal.

The test system of series [8] is Human immunodeficiency virus. Put plainly: Antiviral activity against HIV infected in H9 cells. The series is classed as functional, organism-based. The note with it: Human immunodeficiency virus 1, H9.
In series [9] the test system is Human immunodeficiency virus 1. Briefly: Binding affinity to HIV1 NL4.3 CA-SP1 at 550 uM by chemical shift pertubation NMR analysis. In short, it runs like this:
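2D 1H-1H NOESY of CA-SP1-NC peptide (250 uM) with and without ligand (550 uM). pH 3.8 in H2O/TFE 70/30 (to prevent aggregation) with 1% DMSO-d6. Spectral width 5296.6 Hz, excitation-sculpting water suppression, 250 ms NOE mixing time. Chemical-shift perturbation of the wild-type junction plotted per residue.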

Series [10] in a line: Ratio of compound selectivity index to bevirimat selectivity index for HIV1 NL4.3 over human MAGIC-5B cells.

Consider `C=C(C)[C@@H]1CC[C@]2(C(=O)N[C@@H](CCCCNC(=O)OC(C)(C)C)C(=O)O)CC[C@]3(C)[C@H](CC[C@@H]4[C@@]5(C)CC[C@H](OC(=O)CC(C)(C)C(=O)O)C(C)(C)[C@@H]5CC[C@]43C)[C@@H]12`, for which the result in series [1], in series [2] and in series [3] was Active. Moreover, the inhibition result in series [4] is “Active”. Moreover, the “Ratio CC50/IC50” value in [5] came out at 199.41. In series [6], this molecule registered a CC50 at 48 h of 33.9 µM. Also, the IC50 in [7] was determined as 0.17 µM.
For `C=C(C)[C@@H]1CC[C@]2(C(=O)O)CC[C@]3(C)[C@H](CC[C@@H]4[C@@]5(C)CC[C@H](OC(=O)CC(C)(C)C(=O)O)C(C)(C)[C@@H]5CC[C@]43C)[C@@H]12` [BEVIRIMAT], the EC50 in series [8] is more than 0.00035 µM. Further, the outcome in series [1], in series [2] and in [3] was Active. For the same molecule, the inhibition entry in series [4] was “Active”.
With `C=C(C)[C@@H]1CC[C@]2(C(=O)NCCC(=O)O)CC[C@]3(C)[C@H](CC[C@@H]4[C@@]5(C)CC[C@H](OC(=O)CC(C)(C)C(=O)O)C(C)(C)[C@@H]5CC[C@]43C)[C@@H]12`, the outcome in series [1], in [2] and in [3] was Active. The inhibition entry in [4] is “Active”. Further, the “Ratio CC50/IC50” value in [5] is on record as 411.01. The molecule also gave a CC50 at 48 h in [6] of 48.5 µM. It took 0.118 µM to reach half-maximal inhibition in series [7] (IC50).
Turning to `C=C(C)[C@@H]1CC[C@]2(C(=O)NCC(=O)O)CC[C@]3(C)[C@H](CC[C@@H]4[C@@]5(C)CC[C@H](OC(=O)CC(C)(C)C(=O)O)C(C)(C)[C@@H]5CC[C@]43C)[C@@H]12`, the result in series [1], in series [2] and in series [3] was Active. The inhibition result in [4] is “Active”. The “Ratio CC50/IC50” value in [5] was found to be 309.37. Further, the CC50 at 48 h in series [6] worked out at 49.5 µM. For the same molecule, the IC50 in series [7] came out at 0.16 µM.
Turning to `C=C(C)[C@@H]1CC[C@]2(C(=O)O)CC[C@]3(C)[C@H](CC[C@@H]4[C@@]5(C)CC[C@H](O)C(C)(C)[C@@H]5CC[C@]43C)[C@@H]12` [BETULINIC ACID], the result in [1], in series [2] and in [3] was inactive. In addition, the inhibition result in [4] is “inactive”. The “Ratio CC50/IC50” value in [5] amounted to 0.85. Moreover, in series [6], the CC50 at 48 h was 4.52 µM. For the same molecule, the IC50 in series [7] worked out at 5.32 µM.
As to `C=C(C)[C@@H]1CC[C@]2(C(=O)N[C@@H](CCCCN)C(=O)O)CC[C@]3(C)[C@H](CC[C@@H]4[C@@]5(C)CC[C@H](OC(=O)CC(C)(C)C(=O)O)C(C)(C)[C@@H]5CC[C@]43C)[C@@H]12`, the result in series [1], in series [2] and in series [3] was inactive. Moreover, the inhibition entry in [4] is “inactive”. Moreover, the “Ratio CC50/IC50” value in [5] is 11.24. Moreover, in [6], half-maximal cytotoxicity (CC50 at 48 h) was put at 48.7 µM. This molecule also gave an IC50 in [7] of 4.33 µM.
With `C=C(C)[C@@H]1CC[C@]2(C(=O)NCCN)CC[C@]3(C)[C@H](CC[C@@H]4[C@@]5(C)CC[C@H](OC(=O)CC(C)(C)C(=O)O)C(C)(C)[C@@H]5CC[C@]43C)[C@@H]12`, the outcome in [9], in [1], in series [2] and in series [3] was Active. Besides, in [4], the inhibition result is “Active”. Further, the Ratio in [10] turned out to be 2. Also, the “Ratio CC50/IC50” value in [5] came out at 2118.75. In [6], this molecule returned a CC50 at 48 h of 33.9 µM. The same molecule returned an IC50 in [7] of 0.016 µM.
